# Measured values from different studies.
# Each line is one published result; the experiments were not run side by side.
# Cell line: NCI-H23
# Observed: cell growth or viability
Compound,assay,conditions,quantity,result
CCc1n(Cc2ccc3ccccc3n2)cc[n+]1Cc1ccc2ccccc2c1,SRB,,TGI,3230 nM
Cc1cc(C)n(C(=S)[S][Au][PH](CCCCCC[PH]([Au][S]C(=S)n2nc(C)cc2C)(c2ccccc2)c2ccccc2)(c2ccccc2)c2ccccc2)n1,SRB,,GI50,1540 nM
COc1cccc(Oc2ccccc2NC(=O)CNC(=O)c2cccc3ccccc23)c1,SRB,48 h,GI50,741 nM
O=C1Nc2ccccc2C1=NNc1nnc2n1N=C(c1ccccc1)CS2,SRB,10 µM,inhibition,31%
COc1ccc(C(=O)/C=C/c2ccc3ccccc3c2)cc1S(N)(=O)=O,SRB,10 µM,inhibition,124%
c1ccc(-c2n(Cc3ccc4ccccc4c3)cc[n+]2Cc2ccc3ccccc3c2)cc1,SRB,,TGI,2350 nM
COc1ccc(-c2ccc(-c3ccc(C(=N)N)nc3)s2)cc1,SRB,,GI50,1840 nM
O=C1NCCc2[nH]c(-c3ccncc3)cc21,,,IC50,> 10000 nM
COc1ccc(C(=O)/C=C/c2cccnc2)cc1S(N)(=O)=O,SRB,10 µM,inhibition,78%
C[C@]12CC[C@@H]3c4ccc(O)cc4CC[C@H]3[C@@H]1CC[C@@H]2O,ATP luminescence,72 h,EC90,78500 nM
O=C(/C=C/c1ccc2ncn(Cc3ccccc3)c(=O)c2c1)NO,SRB,48 h,IC50,1000 nM
COc1ccc(C(=O)/C=C/c2cccc3ccccc23)cc1S(N)(=O)=O,SRB,10 µM,inhibition,120%
CCc1n(Cc2ccc3ccccc3n2)cc[n+]1Cc1ccc2ccccc2n1,SRB,,GI50,257 nM
COc1ccc(C(=O)/C=C/c2cc3c(cc2Br)OCO3)cc1S(N)(=O)=O,SRB,48 h,GI50,4300 nM
O=C(/C=C/c1ccc2c(=O)n(CC3CCCCC3)cnc2c1)NO,SRB,48 h,IC50,2290 nM
CCCc1n(Cc2ccc3ccccc3n2)cc[n+]1Cc1ccc2ccccc2n1,SRB,,TGI,15000 nM
COc1ccccc1/C=C/C(=O)c1ccc(OC)c(S(N)(=O)=O)c1,SRB,48 h,GI50,2300 nM
